# Screens deposited in PubChem BioAssay by Broad Institute.
# This is a sample that favours compounds with a hit; in the whole collection about 3.3% have one here.
# FGF22 binding – FGF22 (human) thermal shift binding; Q9HCT0; recombinant FGF22 thermal shift, SYPRO orange fluorescence; percent of sucrose octasulfate shift, DMSO zero; activity (Tm shift, normalised), % at 9.99 µM; hit rate 1.5% among 340,000; AID 651658;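 active = mean Tm shift, scaled 0 neutral to 100 positive control, at about 1.3% or above, every replicate too, limit read from the data; inconclusive = no clear call, values can overlap the other calls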
# Target sequence (Q9HCT0 whole entry, looked up): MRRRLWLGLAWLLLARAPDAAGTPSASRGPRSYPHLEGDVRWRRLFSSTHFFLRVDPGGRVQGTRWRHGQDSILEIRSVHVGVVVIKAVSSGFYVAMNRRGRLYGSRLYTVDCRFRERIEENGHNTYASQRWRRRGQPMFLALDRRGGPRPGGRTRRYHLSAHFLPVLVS
# PglD inh – inhibitors of Campylobacter jejuni PglD acetyltransferase; purified PglD enzyme, DTNB colorimetric CoA detection; inhibition, % at 12.5 µM; hit rate 0.098% among 360,000; AID 602405; in the data active = inhibition above about 16%, passing the limit was not always enough; inconclusive = no clear call, values can overlap the other calls
# Statin myotox sup – suppressors of simvastatin-induced myotoxicity in C2C12 myotubes | ATP luminescence, 48 h; scaled: DMSO 0, geranylgeraniol control 100 | rescue of ATP level, % at 7.49 µM | hit rate 0.78% among 330,000 | AID 602340;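 active = mean ATP rescue above about 67%, or every replicate alone reaching that limit, limit read from the data, passing the limit was not always enough; inconclusive = no clear call, values can overlap the other calls; inactive = mean under the limit and some replicate under it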;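 also: myotubes were challenged with 10 µM simvastatin during compound exposure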
# Xi reactivation – reactivates the inactive X chromosome in mouse fibroblasts. XiGFP mouse fibroblasts, % GFP-positive cells imaging, 3 d; cells co-treated with 5-aza-dC sensitizer; scaled so ellipticine positive control = 100%. activation, % at 7.58 µM. hit rate 0.055% among 360,000. AID 743238;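 active = mean normalized replicate activation at least 10% and every replicate at or above 10%; inconclusive = only one of the two criteria met; inactive = mean below 10% and not all replicates reach 10%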;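 also: 0% = median of on-plate neutral control wells and 100% = ellipticine 6 µM median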
#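 Assay system: SV40-immortalized XiGFP fibroblast cells, line 68-5-11; buffer or medium: DMEM plus 5-aza-dC sensitizer; compound: one concentration, pinned; timing: compounds 3 days, fix/stain 15 min at room temperature; benchmarks: positive control ellipticine, 6 µM final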
# E-sel inducer – E-selectin induction on HUVECs | P16581 | HUVEC E-selectin immunofluorescence imaging; normalized: neutral wells 0, TNF-alpha wells 100 | activation, % at 7.58 µM | hit rate 0.37% among 260,000 | AID 686992;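 active = mean E-selectin-positive cell signal at least 10% of the positive control, reached in at least 60% of replicates, without over 20% cell loss; inconclusive = no rule given, readout overlaps actives, possibly toxicity-flagged; inactive = the rest, including those meeting only one limit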
#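 Test system: HUVEC; input: 3,000 HUVEC/well; measured by: immunofluorescence imaging; read-out: % PE-positive cells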
# DENV2 CPE – inhibitors of DENV2 cytopathic effect; hit rate 1.7% among 350,000; CPE inhibition, % at 9.99 µM; DENV2-infected cells, cytopathic effect rescue, plate reader; in the data active = CPE inhibition above about 20%, passing the limit was not always enough; inconclusive = no clear call, values can overlap the other calls; tested in BHK-21 cells;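 also: 0% = median of neutral control wells and 100% = median of positive control wells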
# Active calls of the source: *; ? = inconclusive; . = not tested or not shown.
SMILES,FGF22 binding,PglD inh,Statin myotox sup,Xi reactivation,E-sel inducer,DENV2 CPE
COc1ccc(C2=NCc3nnc(C)n3-c3ccc(Cl)cc32)cc1Cl,.,4,98*,.,.,.
CCn1cc(/C=C2/CC3C4CC=C5CC(O)CCC5(C)C4CCC3(C)C2=O)c(C)n1 (centres undefined),.,.,-14,.,.,.
COC(=O)[C@@H]1[C@@H](CO)[C@@H]2Cn3c(ccc(C4=CCCCC4)c3=O)[C@H]1N2Cc1cccnc1,0,2,5,1,0,13
C=COCCn1c(C)c(C(C)=O)c2cc(O)ccc21,0,-5,113*,0,56*,1
CCCN1[C@@H]2Cn3c(cccc3=O)[C@H]1[C@@H](C(=O)N(C)C)[C@@H]2CO,0,2,2,1,0,-1
N#CC1=C(N)Oc2c(c(=O)oc3ccccc23)C1c1ccc([N+](=O)[O-])o1 (centres undefined),43*,.,.,0,5,-5
CCC12CN3CC(CC)(CN(C1)C3c1cccnc1)C2=O (centres undefined),.,0,137*,.,.,.
CCC(C)c1cnc(CC(C)C)c(=O)n1O (centres undefined),0,-5,-13,.,.,59*
Cc1ccc(OC(=O)N(C)C[C@@H]2OCc3ccccc3-c3c(n(C)c4ccccc34)C(=O)N([C@H](C)CO)C[C@@H]2C)cc1,0,.,.,1,2,11
COC(=O)[C@H]1[C@H](CO)[C@H]2Cn3c(ccc(C4=CCCCC4)c3=O)[C@@H]1N2Cc1ccccn1,0,-3,3,0,0,1
CC12CN3CC(C)(CN(C1)C3c1cccnc1)C2=O (centres undefined),.,3,123*,.,.,.
CCOC(=O)c1cc2cc(OC)ccc2n1C1CCN(Cc2ccccc2)CC1,0,.,.,0,0,35*
O=C(O)[C@H]1[C@H](CO)[C@H]2Cn3c(ccc(-c4cccnc4)c3=O)[C@@H]1N2S(=O)(=O)c1ccccc1F,0,-1,20,1,1,-10
O=C(NC1(C(F)(F)F)Oc2ccccc2O1)N1CCC2(CC1)OCCO2,.,19,101*,.,.,.
CN(C)CC#Cc1ccc([C@@H]2[C@H](CO)N3CCCCN(C(=O)Cc4ccccn4)C[C@@H]23)cc1,0,-3,.,0,0,16
CCCCn1c(=O)c(C=Nc2cc([N+](=O)[O-])ccc2OC)c(O)n(CCCCl)c1=O,43*,.,.,0,0,3
CC=Cc1ccc2n(c1=O)C[C@H]1[C@H](CO)[C@@H](C(=O)O)[C@@H]2N1S(=O)(=O)c1ccccc1C (mixture of isomers),0,4,-9,0,0,0
Nc1cnn(-c2ccccc2)c(=O)c1Cl,0,2,-6,0,.,30*
CCCC(=O)c1c(O)[nH]c(=O)[nH]c1=O,0,-4,97*,.,.,10
Clc1cc(Cl)c(-c2cc(Cl)c(Cl)cc2Cl)cc1Cl,0,4,-8,.,.,23*
CC(C)NC(=O)N1[C@@H]2Cn3c(ccc(-c4cccc(C(=O)N(C)C)c4)c3=O)[C@H]1[C@@H](C(=O)O)[C@@H]2CO,0,-3,-52,0,0,3
CCCCCn1c(=O)c(C(=O)Nc2ccccn2)c(O)c2ccccc21,0,-1,-302,0,0,-6
COc1cc(C2(C#N)CCN(C)CC2)cc(OC)c1OC,43*,-2,2,0,1,-6
CCCCCCn1c(=O)c(C(=O)Nc2cnccn2)c(O)c2ccccc21,43*,.,.,0,.,0
COC(=O)[C@@H]1[C@@H](CO)[C@@H]2Cn3c(ccc(-c4ccccc4F)c3=O)[C@H]1N2CC1CCCC1,0,3,20,0,-1,0
SMILES,FGF22 binding,PglD inh,Statin myotox sup,Xi reactivation,E-sel inducer,DENV2 CPE
C=CCc1cc(OC)c2c(c1)OCO2,0,-3,2,.,.,14
O=c1oc2ccccc2c(O)c1C(c1ccccn1)c1c(O)c2ccccc2oc1=O,0,.,7,0,.,1
CCOC(=O)[C@]12Cc3cc(OC)ccc3[C@H]1N(CCC(=O)OC)C(=O)c1cc(OC)ccc12,1,.,.,0,0,-10
CC=Cc1ccc2n(c1=O)C[C@H]1[C@H](CO)[C@@H](C(=O)N(C)C)[C@@H]2N1C (mixture of isomers),0,-2,-6,0,0,1
C[C@@H]1CN([C@@H](C)CO)C(=O)c2c(c3ccccc3n2C)-c2ccccc2CO[C@@H]1CN(C)C(=O)Oc1ccccc1,0,.,.,0,0,-4
CCOC(=O)C1=C(C)OC(N)=C(C(=O)OCC)[C@@]12C(=O)N(CC(N)=O)c1ccccc12,.,4,98*,.,.,.
CS(=O)(=O)N1CC2NC(C1)C2c1ccc(Br)cc1 (centres undefined),.,.,.,0,.,.
Cc1cc(OCc2ccc([N+](=O)[O-])cc2)c2c3c(c(=O)oc2c1)CCCC3,0,1,-3,0,-1,151*
COC(=O)[C@H]1C[C@@H]1[C@H](NP(=O)(c1ccccc1)c1ccccc1)c1ccccc1,1.8*,0,111*,0,0,?
CCOP(=O)(OCC)c1cccc(O)c1,45*,.,.,0,.,2
COc1ccc(CCNC2CCCCC2)cc1,0,.,.,0,.,-4
N#Cc1cccc(-c2ccc([C@@H]3[C@H](CO)N4CCCCN(C(=O)Cc5ccccc5)C[C@@H]34)cc2)c1,0,0,.,0,0,8
COC(=O)[C@@H]1[C@@H](CO)[C@@H]2Cn3c(cccc3=O)[C@@H]2N1CC1CC1,0,2,8,0,0,?
O=C(NC1(C(F)(F)F)Oc2ccc(Cl)cc2O1)N1CCC2(CC1)OCCO2 (centres undefined),.,3,17,.,.,.
Cc1ccccc1N,0,0,2,.,.,-19
O=C1NC2C(=CC(O)C(O)C2O)c2cc3c(cc21)OCO3 (centres undefined),0,.,.,0,0,4
O=C(O)C(Br)Br,0,.,.,.,.,70*
CC(=O)N1[C@@H]2Cn3c(ccc(-c4cccc(C(=O)N(C)C)c4)c3=O)[C@H]1[C@@H](C(=O)O)[C@@H]2CO,.,.,.,0,.,.
COC(=O)C1=C(c2ccc(OC)c(OC)c2)C[C@@H]2CC[C@H]1N2C(=O)NCCOc1ccc(OC)cc1,0,0,121*,1,0,7
CCCC#Cc1ccc([C@H]2[C@H]3CN(C(=O)Cc4ccccn4)CCCCN3[C@H]2CO)cc1,0,1,.,0,0,21*
